Data as given in ChEMBL document CHEMBL1135535, “Discovery and optimization of a series of carbazole ureas as NPY5 antagonists for the treatment of obesity” (J Med Chem, 2002).
pIC50: −log10 of the molar value. Each block holds one compound with its values, some of them ahead of it.

What was measured:
[1] = biological target: T1, Neuropeptide Y receptor type 5 (Homo sapiens, UniProt Q15761); test: Binding affinity to the human Neuropeptide Y receptor Y5 (NPY5)
T1 sequence (Q15761 whole entry): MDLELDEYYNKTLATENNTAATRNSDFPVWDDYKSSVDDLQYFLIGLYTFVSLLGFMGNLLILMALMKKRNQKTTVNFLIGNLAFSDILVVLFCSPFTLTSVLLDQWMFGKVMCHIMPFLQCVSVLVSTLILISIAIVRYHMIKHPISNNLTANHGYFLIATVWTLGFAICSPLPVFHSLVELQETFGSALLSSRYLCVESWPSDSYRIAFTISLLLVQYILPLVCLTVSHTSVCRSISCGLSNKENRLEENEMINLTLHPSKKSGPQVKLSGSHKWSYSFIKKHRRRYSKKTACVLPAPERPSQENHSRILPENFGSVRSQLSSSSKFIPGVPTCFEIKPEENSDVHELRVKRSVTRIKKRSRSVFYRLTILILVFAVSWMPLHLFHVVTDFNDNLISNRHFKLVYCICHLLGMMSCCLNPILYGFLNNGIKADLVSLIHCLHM
Summary of the method: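 Membranes from Hi5 insect cells infected 48 h with baculovirus carrying rat or human NPY-5 receptor, prepared by sonication in hypotonic Tris/EDTA/sucrose buffer and harvested on a 41% sucrose cushion. 0.01 µCi [125I]PYY incubated with membranes and compound in HEPES buffer (CaCl2, MgCl2, 0.5% BSA, pH 7.4) for 2 h at room temperature. Filtered onto PEI-treated GF/C plates, then scintillation counted.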

Salmonella typhimurium [2] = test: Ames activity in TA 98+S9, expressed as maximum fold increase in mutation frequency; assay type: functional, Salmonella enterica subsp. enterica serovar Typhimurium
Summary of the method: (§1)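 Salmonella typhimurium TA98 plate incorporation assay with S9 mix. The S9 is the postmitochondrial fraction of livers from Aroclor 1254-treated Sprague–Dawley rats, supplemented with cofactors for NADPH generation. Tested across 6–2000 μg/plate. The value is the maximum increase in mutation frequency relative to background across that dose range.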

Salmonella typhimurium [3] = test: Ames activity in TA 98+S9, expressed as maximum fold increase in mutation frequency; NI means no increase; assay type: functional, organism-based; conditions: Salmonella enterica subsp. enterica serovar Typhimurium; summary of the method: as §1
[4] = Half-life of compound at a dose 10 umol/kg was administered intravenously; assay type: ADME, organism-based; conditions: in vivo, iv
[5] = Volume of distribution of compound at a dose 10 umol/kg was administered intravenously; assay type: ADME, organism-based; conditions: in vivo, iv, read-out: Vss
[6] = Tmax of compound at a dose 30 umol/kg administered orally; assay type: ADME, organism-based; conditions: in vivo, po
[7] = Half-life of compound at a dose 30 umol/kg administered orally; assay type: ADME, organism-based; conditions: in vivo, po
[8] = biological target: T1, Neuropeptide Y receptor type 5; test: Compound was evaluated for functional antagonism of Neuropeptide Y receptor Y5 activity in cellular Ca flux
[9] = Clearance level at a dose 10 umol/kg administered intravenously; assay type: ADME, organism-based; conditions: in vivo, iv
[10] = Bioavailability of compound at a dose 30 umol/kg administered orally; assay type: ADME, organism-based; conditions: eutheria, in vivo, po, at 30 µmol/kg
[11] = Percent inhibition of 5-HT2b and adenosine transport at 10 uM Y1, Y2, Y4 and 80 other receptors at > 10 uM; assay type: functional
Summary of the method: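 Selectivity screen with compound tested at 10 µM for binding to 5HT2b receptor and for inhibition of adenosine transport. Y1, Y2, Y4 and 80 other receptors were also screened. Human Y1, Y2 and Y4 membranes came from SK-N-MC cells, KAN-TS cells and stable Y4-expressing CHO cells, using the [125I]PYY filtration binding format.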

[12] = biological target: T1, Neuropeptide Y receptor type 5; test: The compound was evaluated in vitro for: human Neuropeptide Y receptor Y5 functional antagonism
[13] = Maximum concentration of compound at a dose 30 umol/kg administered orally; assay type: ADME, organism-based; design: dose 30 umol/kg, route oral; conditions: in vivo, po
Rattus norvegicus [14] = test: Concentration of compound in rat whole brain after oral dosing at 2 mg/kg after 90 min; assay type: functional, organism-based; design: dose 2 mg/kg
Summary of the method: (§2)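 Single oral dose of 2 mg/kg to rats. Plasma, whole brain and CSF concentrations were measured at 90 min.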

Rattus norvegicus [15] = test: Concentration of compound in rat plasma after oral dosing at 2 mg/kg after 90 min; assay type: functional, organism-based; design: dose 2 mg/kg; summary of the method: as §2
Rattus norvegicus [16] = test: Concentration of compound in rat CSF after oral dosing at 2 mg/kg after 90 min; assay type: functional, organism-based; design: dose 2 mg/kg; summary of the method: as §2

pIC50 [1]: < 5.00
SMILES: CCn1c2ccccc2c2c(NC(=O)CCc3ccncc3)cccc21

pIC50 [1]: 5.65
SMILES: CCn1c2ccccc2c2cc(CC(=O)NCc3ccncc3)ccc21

SMILES: Cc1cc2c(cc1N)c1ccccc1n2C(C)C
Mutation frequency (Salmonella typhimurium [2]): 3

SMILES: CCOc1c(N)ccc2c1c1ccccc1n2C(C)C
NI (Salmonella typhimurium [3]): no increase

pIC50 [1]: 6.11
SMILES: CC(C)c1c(NC(=O)N2CCOCC2)ccc2c1c1ccccc1n2C(C)C

pIC50 [1]: 6.64
SMILES: O=C(CCc1ccncc1)Nc1ccc2[nH]c3ccccc3c2c1

pIC50 [1]: 8.52
SMILES: CC(=O)n1c2ccccc2c2cc(NC(=O)CCc3ccncc3)ccc21

SMILES: CN(C)S(=O)(=O)n1c2ccccc2c2cc(N)ccc21
Max fold increase (Salmonella typhimurium [2]): 39

SMILES: CC(C)n1c2ccccc2c2cc(N)ccc21
Mutation frequency (Salmonella typhimurium [2]): 3

pIC50 [1]: 6.10
SMILES: CCn1c2ccccc2c2ccc(NC(=O)CCc3ccncc3)cc21

pIC50 [1]: 8.10
SMILES: CN(C)S(=O)(=O)n1c2ccccc2c2cc(NC(=O)CCc3ccncc3)ccc21

pIC50 [1]: 9.00
SMILES: CS(=O)(=O)n1c2ccccc2c2cc(NC(=O)CCc3ccncc3)ccc21

pIC50 [1]: 6.36
SMILES: CCn1c2ccccc2c2cccc(NC(=O)CCc3ccncc3)c21

SMILES: CS(=O)(=O)n1c2ccccc2c2cc(N)ccc21
Max fold increase (Salmonella typhimurium [2]): 35

pIC50 [1]: 7.48
SMILES: Cn1c2ccccc2c2cc(NC(=O)CCc3ccncc3)ccc21

SMILES: CC(C)n1c2ccccc2c2c(F)c(N)c(F)cc21
Mutation frequency (Salmonella typhimurium [2]): 2

pIC50 [1]: 8.52 | half-life [4]: 3.7 h | Vd [5]: 0.41 L/kg | Tmax [6]: 1 h | half-life [7]: 6.4 h | pIC50 [8]: 8.22 | clearance [9]: 1.33 mL/min/kg | bioavailability [10]: 76% | inhibition [11]: 70% | pIC50 [12]: 7.43 | Cmax [13]: 35 µM
SMILES: Cc1c(NC(=O)N2CCOCC2)ccc2c1c1ccccc1n2C(C)C

SMILES: Cc1c(N)cc(C)c2c1c1ccccc1n2C(C)C
NI (Salmonella typhimurium [3]): no increase

pIC50 [1]: 8.70
SMILES: Cc1cccc2c3cc(NC(=O)N4CCOCC4)ccc3n(C(C)C)c12

SMILES: CC(C)n1c2ccc(N)cc2c2cc(F)ccc21
Mutation frequency (Salmonella typhimurium [2]): 15

SMILES: CC(C)c1c(N)ccc2c1c1ccccc1n2C(C)C
NI (Salmonella typhimurium [3]): no increase

pIC50 [1]: 8.70
SMILES: CC(C)n1c2ccccc2c2cc(NC(=O)N3CCOCC3)ccc21

pIC50 [1]: 8.15
SMILES: CCn1c2ccccc2c2cc(NC(=O)N3CCOCC3)ccc21
Concentration (Rattus norvegicus [14]): 500 nM | Concentration (Rattus norvegicus [15]): 740 nM | Concentration (Rattus norvegicus [16]): 17 nM
